Measured values: ChEMBL document CHEMBL1129368 (J Med Chem, 1996)
Bridge positions count the residues as written; N and C are the ends. Square brackets hold non-standard residues; d marks the D form. Peptide text beside a SMILES is read from it. Pen = CC(C)(S)[C@H](N)C(=O)O; Sar = CNCC(=O)O

Species on record: Oryctolagus cuniculus
Test: Activity of compound in contraction assays performed using isolated rabbit aorta
Format: functional
Method in brief: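 Rings (5 mm) cut from excised aorta, cleaned of adipose tissue, hung in 5 mL organ baths of continuously oxygenated Krebs solution at 37 °C, changed every 15 min. Initial tension 2 g, readjusted until stable (about 90 min equilibration) before testing.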

EC50 [nM]	SMILES
94	CNCC(=O)N[C@@H](CCCN=C(N)N)C(=O)N[C@H](C(=O)N[C@H](Cc1ccc(O)cc1)C(=O)N1CCC[C@H]1C(=O)N[C@@H](Cc1c[nH]cn1)C(=O)N1CCC[C@H]1C(=O)N[C@@H](Cc1ccccc1)C(=O)O)C(C)C
1770	CNCC(=O)N[C@@H](CCCNC(=N)N)C(=O)N[C@H](C(=O)N[C@@H](Cc1ccc(O)cc1)C(=O)N[C@@H]1CCSS[C@@H]2C[C@H](C(=O)N[C@@H](Cc3ccccc3)C(=O)O)N(C2)C(=O)[C@@H](Cc2cnc[nH]2)NC1=O)C(C)C
0.35	CNCC(=O)N[C@@H](CCCN=C(N)N)C(=O)N[C@H](C(=O)N[C@@H](Cc1ccc(O)cc1)C(=O)N[C@H](C(=O)N[C@@H](Cc1c[nH]cn1)C(=O)N1CCC[C@H]1C(=O)N[C@@H](Cc1ccccc1)C(=O)O)C(C)C)C(C)C (H-[Sar]RVYVHPF-OH)
4.6	CC[C@H](C)[C@H](NC(=O)[C@H](Cc1ccc(O)cc1)NC(=O)[C@@H](NC(=O)[C@H](CCCNC(=N)N)NC(=O)[C@@H](N)CC(=O)O)C(C)C)C(=O)N[C@@H](Cc1cnc[nH]1)C(=O)N1CCC[C@H]1C(=O)N[C@@H](Cc1ccccc1)C(=O)O [ANGIOTENSIN II]

The molecules below were run against Type-1 angiotensin II receptor (Bos taurus) (UniProt P25104) (assay: Binding affinity was determined against Angiotensin II receptor, type 1).
Chain of Type-1 angiotensin II receptor (Bos taurus) (P25104 whole entry, looked up): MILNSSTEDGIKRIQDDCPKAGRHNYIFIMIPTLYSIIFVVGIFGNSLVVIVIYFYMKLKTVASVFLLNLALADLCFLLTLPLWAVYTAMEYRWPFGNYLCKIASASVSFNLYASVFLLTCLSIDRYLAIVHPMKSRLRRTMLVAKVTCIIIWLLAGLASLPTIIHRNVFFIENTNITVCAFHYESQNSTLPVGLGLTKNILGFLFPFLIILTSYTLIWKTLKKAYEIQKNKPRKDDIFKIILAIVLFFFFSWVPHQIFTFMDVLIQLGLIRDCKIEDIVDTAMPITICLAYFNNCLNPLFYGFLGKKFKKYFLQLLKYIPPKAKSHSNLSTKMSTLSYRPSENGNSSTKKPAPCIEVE

SMILES	Kd [nM]
CNCC(=O)N[C@@H](CCCNC(=N)N)C(=O)N[C@H](C(=O)N[C@@H](Cc1ccc(O)cc1)C(=O)N[C@@H]1CSS[C@@H]2C[C@H](C(=O)N[C@@H](Cc3ccccc3)C(=O)O)N(C2)C(=O)[C@@H](Cc2cnc[nH]2)NC1=O)C(C)C	2300
CNCC(=O)N[C@@H](CCCNC(=N)N)C(=O)N[C@H](C(=O)N[C@H](Cc1ccc(O)cc1)C(=O)N1CCC[C@H]1C(=O)N[C@@H](Cc1cnc[nH]1)C(=O)N1CCC[C@H]1C(=O)N[C@@H](Cc1ccccc1)C(=O)O)C(C)C	58
CNCC(=O)N[C@@H](CCCNC(=N)N)C(=O)N[C@H](C(=O)N[C@@H](Cc1ccc(O)cc1)C(=O)N[C@@H]1CCSS[C@@H]2C[C@H](C(=O)N[C@@H](Cc3ccccc3)C(=O)O)N(C2)C(=O)[C@@H](Cc2cnc[nH]2)NC1=O)C(C)C	20

The remaining lines, values ahead:

Kd [nM]	SMILES
750	CNCC(=O)N[C@@H](CCCNC(=N)N)C(=O)N[C@H](C(=O)N[C@@H](Cc1ccc(O)cc1)C(=O)N[C@H]1CCSS[C@@H]2C[C@@H](C(=O)N[C@@H](Cc3ccccc3)C(=O)O)N(C2)C(=O)[C@H](Cc2cnc[nH]2)NC1=O)C(C)C
> 10000	CNCC(=O)N[C@@H](CCCN=C(N)N)C(=O)N[C@H](C(=O)N[C@H](Cc1ccc(O)cc1)C(=O)N[C@@H]1CCC(=O)N[C@@H]2C[C@H](C(=O)N[C@H](Cc3ccccc3)C(=O)O)N(C2)C(=O)[C@@H](Cc2c[nH]cn2)NC1=O)C(C)C
> 10000	CNCC(=O)N[C@@H](CCCNC(=N)N)C(=O)N[C@H](C(=O)N[C@@H](Cc1ccc(O)cc1)C(=O)N[C@@H]1CC(=O)N[C@@H]2C[C@H](C(=O)N[C@@H](Cc3ccccc3)C(=O)O)N(C2)C(=O)[C@@H](Cc2cnc[nH]2)NC1=O)C(C)C
> 10000	CNCC(=O)N[C@@H](CCCNC(=N)N)C(=O)N[C@H](C(=O)N[C@@H](Cc1ccc(O)cc1)C(=O)N[C@H]1CSS[C@@H]2C[C@@H](C(=O)N[C@@H](Cc3ccccc3)C(=O)O)N(C2)C(=O)[C@H](Cc2cnc[nH]2)NC1=O)C(C)C
> 10000	CNCC(=O)N[C@@H](CCCNC(=N)N)C(=O)N[C@H](C(=O)N[C@@H](Cc1ccc(O)cc1)C(=O)N[C@H]1CSSC(C)(C)[C@@H](C(=O)N[C@@H](Cc2ccccc2)C(=O)O)NC(=O)[C@H](Cc2cnc[nH]2)NC1=O)C(C)C (H-[Sar]RVYCH[Pen]F-OH; disulfide 5-7)
